In the EternaBench riboswitch data:

Test system: MS2 coat protein
Assay: apparent Kd, MS2 coat protein; higher = weaker binding; RNA-MaP array; FMN 200 µM where present
Method in brief: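 Designs were transcribed by stalled E. coli RNA polymerase on Illumina sequencing-chip clusters. They were titrated with SNAP-549-labelled MS2 coat protein from 0.7 or 1.5 nM, doubling to 3 µM, without and then with constant ligand. Buffer: 100 mM Tris-HCl pH 7.5, 80 mM KCl, 4 mM MgCl2, BSA, DTT, yeast tRNA, Tween-20. Green signal was normalised to red-channel RNA signal and control-cluster median Fmax. Apparent Kd is the median of filtered per-cluster binding-curve fits.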

[1] = designed as: OFF switch for flavin mononucleotide, no ligand
[2] = ligand present: flavin mononucleotide, designed as: OFF switch for flavin mononucleotide
[3] = designed as: ON switch for flavin mononucleotide, no ligand
[4] = ligand present: flavin mononucleotide, designed as: ON switch for flavin mononucleotide

Sequence	apparent Kd [1] [nM]	apparent Kd [2] [nM]	apparent Kd [3] [nM]	apparent Kd [4] [nM]
ACAUGAGGAUCACCCAUGUAUUACAUGGUUAUGUUUAUUAACAGAAGGCGAAAUUACCACUGUUUCGAGGAUAUGUAUUCUAUA	65.5	63		
UUUUAACAUGAGGAUCACCCAUGUGAGGAUAUCGAAAUUUAUAUUUAUAUUAAUAAUACGAGAAGGCACAUUUU	63	87		
CCUCUACAUGAGGAUCACCCAUGUGAGGAUAUCUCGGAGCAACCACUUAAGGCGCUCCAGAGAAGGCACGUGUA	20.6	28.9		
AGCAGACGAGGAUAUAGAUUAAAUGACAUGAGGAUCACCCAUGUGAUCGAUCUAUUUUAUUUAGAAGGUGUCUGCU	18.1	32.3		
AGAAAACAUGAGGAUCACCCAUGUGAGGAUAUCGAUGUCCAAGGCCGGGUGCGGGACUCGAGAAGGCACUUGGG	75.5	38.7		
CCGAGCUUGGCAGGAUAUAGACUCGAAGUUGAUCCCGCCGGUGGAGACAUGAGGAUCACCCAUGUCUAGAAGGGCCAGUCGAAA	11.7	36		
GGUCGUCACAUAUACAUGAGGAUCACCCAUGUCAAAAGACAUGAGGAUAUGGAUCCUAAUUGGAUCCAGAAGGCAUGGACGACC			986	47.3
AAUAUGAGCUGGUUUAAAUCCGAAACAUGAGGAUCACCCAUGUAGGAUAUCAGCACGAUAAGUGCUGAGAAGGACAUCCAGCUC	15.6	15		
UAUAAUCGAGGAUAUACAUGAGGAUCACCCAUGUGUUGCCGCGUGACAUGAUCGUCAGGUAGAAGGCGAUUAUA	189	39.7		
CUUCAGUCAGGAUAUGUUAAUCUCACCACUCGGCGAGCCGGACAGAAGGGACAUGAGGAUCACCCAUGUUAAAA	39.1	23.4		
AGGAUGCGUGCAGGAUAUCGAGUCGGGAUGGCUCGCGUGGUGUGCCACAUGAGGAUCACCCAUGUCGAGAAGGGCAGGCGGCGC	535	256		
CAAUUGGCACAGAAGGGUGACAUGAGGAUCACCCAUGUAGCGUGGUACUCAGGAGGAACCACGCCACAGGAUAUGUGCCGGCAC			44.5	123
UCGGCGCGAGGAUAUACGUUUGCUUUUUUGUGUCGUUGCGUACAUGAGGAUCACCCAUGUAGAAGGCGCGCCGC	17.5	83.6		
CUGUGACGGUGCGCAAGUGGACGUAGAAGGGUCACAUGAGGAUCACCCAUGUGGGCCUGCGAGUGACAGGAUAUACGUUCGUGC	15	57		
AUAAGCUCGUCAGGAUAUACAACAUUGUGUAAGCAGUGUGGUAUGAUCACAUGAGGAUCACCCAUGUAGAAGGGACGAGCUUAU	6.9	44.9		
CCGAUGAGAGUCGGGCUACAUGAGGAUCACCCAUGUGCUUCACAGGAUAUGGUACGUAGUGAGUUCCAGAAGGGUGAUUAAUCU			316	48.7
GAAGCACGCAUUAACAUGAGGAUCACCCAUGUCAAAAGACGUGAGGAUAUGGAUCUGAAGAAGAUCCAGAAGGCACUGUGCUAA			7.39	5.59
AAAAAGUGAGGAUAUACAUGAGGAUCACCCAUGUAAUAAAAAAAAAGGGUGGAAGAAAGUAGAAGGCACCAAAA	62.4	356		
GGUUGACAUAGUCAUCCUUAACGAACAUGAGGAUCACCCAUGUAGGAUAUGCUACUCAAAGAGUAGCAGAAGGGCGUGUGUCUU	28.3	36.1		
GUAGCAUACCGAGGAUAUUCAUACCGGAAACGGACAUGAGGAUCACCCAUGUUGCGAAAGCAUUGGGAGAAGGCGGAAUGCUAC			919	55.8
UUUGAGUUCCGAGGCCGCGAGUUCACAGAAGGCAUUAUUACAUGAGGAUCACCCAUGUGGGUACAUGAGGAUAUGUGAUAUGCG			20.8	6.55
AUACAUGAGGAUCACCCAUGUUACUUGGUCUUGAUAUUACGUAGAAGGAUGAUAUUAUUAUUAGCAUAGGAUAUACAAUUUGUA	17	12.8		
GCGUGUAAUGUAGGAUAUGACACAGGAAACUGGUCAGAAGGACAUGAGGAUCACCCAUGUAAAAUGUUCAAGAAUAACACAUGC	22.9	37.8		
UAUAUGUCAGGAUAUCGAUUGGUACGGGAUUCGGUACUGGUUGAGAAGGGACAUGAGGAUCACCCAUGUUUUUC	37.8	162		
GAGCGAAAGCUCAAUGUCGAUAGCAGAAGGACAUGAAAACGUGAAAACACAUGAGGAUCACCCAUGUAGGAUAUGCUAUCGACU	57.1	745		
AAAUAGUUAGGAUAUACAUGAGGAUCACCCAUGUGGACUGAUGGCGAUUGAUUCAGUGGUAGAAGGGACUCAAA	37.4	56.4		
AUGUUGCGAGGAUAUAUUUAAUGGAUGAUAUUUAUUAGGGAACAUGAGGAUCACCCAUGUAGAAGGUGCAUAAC	63.7	87		
GUGAAACAUGAGGAUCACCCAUGUGAGGAUAUGUUUUAGUACUGCUGACAGUACAUCUAUAGAAGGCACAAAGG	26.8	29.9		

Sequence	apparent Kd [1] [nM]	apparent Kd [2] [nM]	apparent Kd [3] [nM]	apparent Kd [4] [nM]
AUCAGCUCGUCAGGAUAUACGUCACUGCGUCAGCAGUGUGGUAAGAUCACAUGAGGAUCACCCAUGUAGAAGGGACGAGAUGAU	13.8	247		
AAUUGUCGUGAGGAUAUGUACGUUUUAGUAACGACAGAAGGCAUGACAUGAGGAUCACCCAUGUUGUAAUCUGG	82	429		
AGUCGGCGAGGAUAUACAUGAGGAUCACCCAUGUAUGAUCCUAGACCUGUAGGUCCAUGUAGAAGGCGCUGACA	63.6	29.1		
AAUAACAGAGGAUAUACUAUUUUAUGUGUUUGUUGUUUUGAACAUGAGGAUCACCCAUGUAGAAGGCUGAUUAA	40.5	47		
AAUAACAGAGGAUAUACUGUUUUAUGUGUUUGUUAUUUUAAACAUGAGGAUCACCCAUGUAGAAGGCUGAAUGA	21.5	24.5		
UUUUAACAUGAGGAUCACCCAUGUGAGGAUAUCGUAUUUUUUAUUAAUAUUAAUAAAACGAGAAGGCACAUUUU	95.5	97.3		
CUGAAGUCAGGAUAUCGUUAAUUUAGUUGUUUGUAUUAGUUCGAGAAGGGACAUGAGGAUCACCCAUGUAAGUC	33.9	45.9		
AUACUCAUGUAAGGAUAUGCAGCCGUUUCGGCUGCAGAAGGUACUAAAAUACAUGAGGAUCACCCAUGUCUCUCGCAUUGCGAG			753	117
CCGUCCCGGCUGCAGCUCGGUAACAUGAGGAUCACCCAUGUCAAGGAUAUAACCAUACUCGAUCGUUAGAAGGUGACAGGGUCC	175	107		
GGAUCCAUGUAGAAGGCUGUCUUAAAAUAGGACAGAGGAUAUACAUGAGGAUCACCCAUGUACUCCUUUAAAAGGAUCCAAAUA	5.5	8.65		
GAGUGACAUGAGGAUCACCCAUGUGAGGAUAUCGGACGGACCAAAUUAACAUCCGCCGCGAGAAGGCACAUCGG	78.7	24.5		
UACAUGAGGAUCACCCAUGUUUUGUCGUGUAUGGUAUUUAUCUAGGAUAUCAAUUUACUUAUUUAUGAGAAGGAGAAUAUUAAU	32.4	31.3		
AAAUAGGUAGGAUAUACAUGGAUAUACAUUCAUGUGGACCUACAUGAGGAUCACCCAUGUAGAAGGACCUAGUA	40.2	43.7		
AAGAAGUGAGGAUAUACGCGAACAAAAAAAAAAAAGAAAGCGUAGAAGGCACAUGAGGAUCACCCAUGUCCAAA	27.2	36.3		
UGCGUUAAGCCCUUAAGUCGUCAACAUGAGGAUCACCCAUGUAGAAGGCAGCGGACGCAGCCGGCUGAGGAUAUACAUGUAGGU	7.9	10.5		
AUAUCAAGCAAGGAUAUGCAAAUGGUUAUUUAUGCAGAAGGUGCGACAUGAGGAUCACCCAUGUUUCUGGGUUU	87.7	134		
UAAAGCGUAGAUAAUUAUGUUACAUGAGGAUCACCCAUGUCAUAGGAUAUGCAGUGGAAUACACUGCAGAAGGAUGAAUCGCAG	24.9	33.3		
GACAUGAGGAUCACCCAUGUCCAACCAGAAGGCCAGGAAUCGGACCCGUGUAUCGGGUUCGAGAUGGAGGAUAUGGGCGCCGAA			78.2	34.1
UUAUGAUAGAUAGGAUAUACAAUGGAUUAAGAAGUAGAAGGAUCAAGUGGGAAAUGAACAUGAGGAUCACCCAUGUAAUAGGUU			127	83.5
GGACCGCGUAGAAUUAGCGGCCGGCAGGAUAUGACAUGAGGAUCACCCAUGUGAACUCCAUUGGGUCAGAAGGGCCACGACACA	20.6	96.4		
ACAUGAGGAUCACCCAUGUUCACAUAGGAUAUUGAUUAUAUUGGUUUUAGAAUAGUAAUUAACCUCAAGAAGGAUGCCUGAUCU			12.5	10.9
CCGAAUGUCACAGGAUAUGGUCCGGGCUCGGGACCAGAAGGGUGAUCUCACAUGAGGAUCACCCAUGUGUAGGCGUUAGGCUAC			36.7	249
GCUACCAAAGAAGCCAACAUGAGGAUCACCCAUGUAUGUUGGUAGGAUAUCGUAUGCAAAGCAUACGAGAAGGGCUAAGGUAGC			98.8	116
UACAUGAGGAUCACCCAUGUUUUGUCGUGUAUGGUAUUUAUCUAGGAUAUCAAUUUAGUUAAUUAUGAGAAGGAGAAUAUUAAU	39.1	39		
GUAGCAUACCAAGGAUAUUUAGGGCUUUGAUAGACAUGAGGAUCACCCAUGUGGCGUUAGUCACGGGAGAAGGUGGUAUGCUAC			383	81.9
GGUGCGUAUGUGAGGAUAUGCUGGUCCUUGGCUCGGCAGAAGGCACAUGAGGAUCACCCAUGUGGUGUCGUUCC	52.5	222		
UUGCGGUAGGAGAAGGACAGAGGCGGAAACACAAACAUGAGGAUCACCCAUGUAGGAUAUCCUACCUAACGCGGACUCCUCCAG	6.3	8.88		
